Several values for one entry are separate records, joined by “and”; a condition that tells them apart may be missing. Identical values can stand only once.
Test system: U2OS
Test: Multiplex assay against U2OS
Assay type: toxicity, cell-based
Details: human
Method in brief: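 Live cells carried four stains from seeding: Hoechst33342, BioTracker Green Microtubule Cytoskeleton Dye, MitoTracker Red and Annexin V Alexa Fluor 680. They were imaged on a CQ1 microscope at 37°C and 5% CO2 after compound addition. Using CellPathfinder machine-learning gating, cells were split into Hoechst high-intensity objects or normal cells, normal cells into healthy, pyknosed or fragmented nuclei, and pyknosed cells into mitotic or apoptotic; tubulin, mitochondrial-mass and membrane-permeability phenotypes are per cents of healthy-nucleus cells.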

[1] = 12 h, 1 µM, compound concentration 1 uM
[2] = 12 h, 10 µM, compound concentration 10 uM
[3] = 24 h, 1 µM, compound concentration 1 uM
[4] = 24 h, 10 µM, compound concentration 10 uM
[5] = 48 h, 1 µM, compound concentration 1 uM
[6] = 48 h, 10 µM, compound concentration 10 uM

`CNc1nc(NCc2ncccn2)c2c(-c3ccc4ncccc4c3)c[nH]c2n1` was tested, and the “Population Apoptotic (%)” value [1] was 34.88% and 46.15%, the “Population Fragmented Nuclei (%)” value [1] was 1.68% and 0.68% and the “Population Healthy Nuclei (%)” value [1] was 88.01% and 90.48%. For the same compound, the “Population Hoechst High Intensity Objects (%)” value [1] was 0%, the “Population Membrane Permeable-Phenotype (%)” value [1] was 1.36% and 3.01% and the “Population Mitochondria Different-Phenotype (%)” value [1] was 0% and 4.51%. For the same compound, the “Population Mitotic Cells (%)” value [1] was 65.12% and 53.85%, the “Population Normal (%)” value [1] was 100% and the “Population Pyknosed Nuclei (%)” value [1] was 10.31% and 8.84%. The “Population Tubulin-Different-Phenotype (%)” value [1] was 0.82% and 0.75%, the “Total Cell Count” value [1] was 417 and 147 and the “Population Apoptotic (%)” value [2] was 30.95% and 40%. The “Population Fragmented Nuclei (%)” value [2] was 0.88% and 3.14%, the “Population Healthy Nuclei (%)” value [2] was 86.76% and 84.28% and the “Population Hoechst High Intensity Objects (%)” value [2] was 0%. For the same compound, the “Population Membrane Permeable-Phenotype (%)” value [2] was 6.44% and 8.21%, the “Population Mitotic Cells (%)” value [2] was 69.05% and 60% and the “Population Normal (%)” value [2] was 100%. The “Population Pyknosed Nuclei (%)” value [2] was 12.35% and 12.58%, the “Population Tubulin-Different-Phenotype (%)” value [2] was 6.78% and 4.48% and the “Total Cell Count” value [2] was 340 and 159. For the same compound, the “Population Apoptotic (%)” value [3] was 48.89% and 42.86%, the “Population Fragmented Nuclei (%)” value [3] was 2.09% and 2.01% and the “Population Healthy Nuclei (%)” value [3] was 90.09% and 83.92%. The “Population Hoechst High Intensity Objects (%)” value [3] was 0%, the “Population Membrane Permeable-Phenotype (%)” value [3] was 0.58% and 1.2% and the “Population Mitochondria Different-Phenotype (%)” value [3] was 0.19% and 6.59%. For the same compound, the “Population Mitotic Cells (%)” value [3] was 51.11% and 57.14%, the “Population Normal (%)” value [3] was 100% and the “Population Pyknosed Nuclei (%)” value [3] was 7.83% and 14.07%. The “Population Tubulin-Different-Phenotype (%)” value [3] was 0.58% and 0.6%, the “Total Cell Count” value [3] was 575 and 199 and the “Population Apoptotic (%)” value [4] was 29.41% and 43.75%. For the same compound, the “Population Fragmented Nuclei (%)” value [4] was 2.37% and 4.04%, the “Population Healthy Nuclei (%)” value [4] was 89.57% and 87.88% and the “Population Hoechst High Intensity Objects (%)” value [4] was 0%. The “Population Membrane Permeable-Phenotype (%)” value [4] was 1.59% and 2.3%, the “Population Mitotic Cells (%)” value [4] was 70.59% and 56.25% and the “Population Normal (%)” value [4] was 100%. The “Population Pyknosed Nuclei (%)” value [4] was 8.06% and 8.08%, the “Population Tubulin-Different-Phenotype (%)” value [4] was 2.12% and 1.15% and the “Total Cell Count” value [4] was 422 and 198. The “Population Apoptotic (%)” value [5] was 45% and 54.29%, the “Population Fragmented Nuclei (%)” value [5] was 3.04% and 1.19% and the “Population Healthy Nuclei (%)” value [5] was 87.45% and 88.36%. The “Population Hoechst High Intensity Objects (%)” value [5] was 0%, the “Population Membrane Permeable-Phenotype (%)” value [5] was 1.2% and 1.35% and the “Population Mitochondria Different-Phenotype (%)” value [5] was 0.11% and 4.39%. For the same compound, the “Population Mitotic Cells (%)” value [5] was 55% and 45.71%, the “Population Normal (%)” value [5] was 100% and the “Population Pyknosed Nuclei (%)” value [5] was 9.51% and 10.45%. The “Population Tubulin-Different-Phenotype (%)” value [5] was 1.41% and 0.68%, the “Population Apoptotic (%)” value [6] was 55.56% and 56% and the “Population Fragmented Nuclei (%)” value [6] was 1.27% and 3.63%. For the same compound, the “Population Healthy Nuclei (%)” value [6] was 89.84% and 88.12%, the “Population Hoechst High Intensity Objects (%)” value [6] was 0% and the “Population Membrane Permeable-Phenotype (%)” value [6] was 0.94% and 1.87%. For the same compound, the “Population Mitochondria Different-Phenotype (%)” value [6] was 0.78% and 7.87%, the “Population Mitotic Cells (%)” value [6] was 44.44% and 44% and the “Population Normal (%)” value [6] was 100%. For the same compound, the “Population Pyknosed Nuclei (%)” value [6] was 8.89% and 8.25%, the “Population Tubulin-Different-Phenotype (%)” value [6] was 1.88% and 1.5% and the “Total Cell Count” value [6] was 709 and 303.

With `CCNC1(C(N)=O)CCN(c2ncnc3c2nc(-c2ccccc2Cl)n3-c2ccc(Cl)cc2)CC1` [OTENABANT] the “Population Apoptotic (%)” value [1] was 77% and 85%, the “Population Fragmented Nuclei (%)” value [1] was 30% and 17% and the “Population Healthy Nuclei (%)” value [1] was 60% and 74%. The “Population Hoechst High Intensity Objects (%)” value [1] was 3% and 2%, the “Population Membrane Permeable-Phenotype (%)” value [1] was 13% and 11% and the “Population Mitotic Cells (%)” value [1] was 22% and 14%. The “Population Normal (%)” value [1] was 96% and 97%, the “Population Pyknosed Nuclei (%)” value [1] was 9% and 7% and the “Population Tubulin-Different-Phenotype (%)” value [1] was 4% and 10%. For the same compound, the “Total Cell Count” value [1] was 254 and 93, the “Population Apoptotic (%)” value [2] was 58% and 70% and the “Population Fragmented Nuclei (%)” value [2] was 31% and 21%. For the same compound, the “Population Healthy Nuclei (%)” value [2] was 48% and 60%, the “Population Hoechst High Intensity Objects (%)” value [2] was 6% and 0% and the “Population Membrane Permeable-Phenotype (%)” value [2] was 81% and 65%. For the same compound, the “Population Mitochondria Different-Phenotype (%)” value [2] was 63% and 73%, the “Population Mitotic Cells (%)” value [2] was 41% and 30% and the “Population Normal (%)” value [2] was 93% and 99%. For the same compound, the “Population Pyknosed Nuclei (%)” value [2] was 19% and 18%, the “Population Tubulin-Different-Phenotype (%)” value [2] was 89% and 76% and the “Total Cell Count” value [2] was 211 and 112. The “Population Apoptotic (%)” value [3] was 79% and 80%, the “Population Fragmented Nuclei (%)” value [3] was 26% and 24% and the “Population Healthy Nuclei (%)” value [3] was 61% and 62%. The “Population Hoechst High Intensity Objects (%)” value [3] was 3% and 4%, the “Population Membrane Permeable-Phenotype (%)” value [3] was 11% and 15% and the “Population Mitochondria Different-Phenotype (%)” value [3] was 5% and 15%. For the same compound, the “Population Mitotic Cells (%)” value [3] was 20%, the “Population Normal (%)” value [3] was 96% and 95% and the “Population Pyknosed Nuclei (%)” value [3] was 11% and 13%. For the same compound, the “Population Tubulin-Different-Phenotype (%)” value [3] was 7% and 5%, the “Total Cell Count” value [3] was 308 and 120 and the “Population Apoptotic (%)” value [4] was 69% and 80%. For the same compound, the “Population Fragmented Nuclei (%)” value [4] was 29% and 28%, the “Population Healthy Nuclei (%)” value [4] was 49% and 53% and the “Population Hoechst High Intensity Objects (%)” value [4] was 3%. The “Population Membrane Permeable-Phenotype (%)” value [4] was 55% and 47%, the “Population Mitochondria Different-Phenotype (%)” value [4] was 75% and 72% and the “Population Mitotic Cells (%)” value [4] was 30% and 20%. The “Population Normal (%)” value [4] was 96%, the “Population Pyknosed Nuclei (%)” value [4] was 20% and 18% and the “Population Tubulin-Different-Phenotype (%)” value [4] was 78% and 62%. The “Total Cell Count” value [4] was 218 and 137, the “Population Apoptotic (%)” value [5] was 86% and 52% and the “Population Fragmented Nuclei (%)” value [5] was 24% and 16%. For the same compound, the “Population Healthy Nuclei (%)” value [5] was 64% and 69%, the “Population Hoechst High Intensity Objects (%)” value [5] was 1% and 4% and the “Population Membrane Permeable-Phenotype (%)” value [5] was 7% and 13%. The “Population Mitochondria Different-Phenotype (%)” value [5] was 4% and 10%, the “Population Normal (%)” value [5] was 98% and 95% and the “Population Pyknosed Nuclei (%)” value [5] was 10% and 14%. The “Population Tubulin-Different-Phenotype (%)” value [5] was 3% and 9%, the “Population Apoptotic (%)” value [6] was 86% and 80% and the “Population Fragmented Nuclei (%)” value [6] was 32% and 29%. For the same compound, the “Population Healthy Nuclei (%)” value [6] was 43% and 45%, the “Population Hoechst High Intensity Objects (%)” value [6] was 7% and 10% and the “Population Membrane Permeable-Phenotype (%)” value [6] was 49% and 43%. For the same compound, the “Population Mitochondria Different-Phenotype (%)” value [6] was 55% and 66%, the “Population Mitotic Cells (%)” value [6] was 13% and 20% and the “Population Normal (%)” value [6] was 92% and 89%. The “Population Pyknosed Nuclei (%)” value [6] was 23% and 24%, the “Population Tubulin-Different-Phenotype (%)” value [6] was 51% and 49% and the “Total Cell Count” value [6] was 269 and 138.
